Source: PubChem (Sanford-Burnham Center for Chemical Genomics)
A selection: hits, their analogues and other compounds. The true share with any hit is near 2.5%.
SENP6 inh = SENP6 protease inhibitors, primary screen, biochemical, luminescence, uHTS; Sentrin-specific protease 6 (Homo sapiens), Q9GZR1; Recombinant SENP6 catalytic domain, aminoluciferin luminescence; inhibition, % at 10 µM; actives 1.8% (n = 330,000); AID 2599, 2010;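 active = inhibition above about 50% at the single tested dose, limit read from the data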
SENP8 block-1 = human SENP8 protease inhibitors, primary screen, biochemical, fluorescence, Nedd8 protein substrate, uHTS. Sentrin-specific protease 8 (Homo sapiens), Q96LD8. recombinant SENP8. inhibition, % at 20 µM. actives 0.64% (n = 360,000). AID 602440, 2012; in the data active = inhibition mostly above about 40%, no sharp cut-off; inactive = mostly below about 27%
Target sequence (Q96LD8 whole entry, looked up): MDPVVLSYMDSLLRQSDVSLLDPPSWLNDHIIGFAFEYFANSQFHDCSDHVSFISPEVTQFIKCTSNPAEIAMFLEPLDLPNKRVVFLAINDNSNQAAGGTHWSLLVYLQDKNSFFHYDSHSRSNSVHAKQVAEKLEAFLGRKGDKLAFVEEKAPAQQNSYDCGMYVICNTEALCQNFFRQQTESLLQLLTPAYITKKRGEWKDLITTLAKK
SENP7 inh = SENP7 protease inhibitors, primary screen, biochemical, luminescence, uHTS | Sentrin-specific protease 7 (Homo sapiens), Q9BQF6 | recombinant SENP7, Z-RLRGG-aminoluciferin luminescence, 40 min | inhibition, % at 5 µM | actives 1.5% (n = 330,000) | AID 434973, 2010;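 active = inhibition above about 50% at the single test dose, limit read from the data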
SENP8 block-2 = SENP8 protease inhibitors, primary screen, biochemical, luminescence. Sentrin-specific protease 8 (Homo sapiens), Q96LD8. purified SENP8, Z-RLRGG-aminoluciferin cleavage. inhibition, % at 10 µM. actives 1.2% (n = 330,000); in the data active = inhibition above about 50%
SENP1 FRET inh = human SENP1 catalytic domain inhibitors, primary screen, biochemical, FRET, uHTS. Sentrin-specific protease 1 (Homo sapiens), Q9P0U3. recombinant SENP1 catalytic domain, CyPet-SUMO1-YPet FRET cleavage. inhibition, % at 10 µM. actives 0.21% (n = 360,000). AID 624204, 2012;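 active = inhibition at least 30% at 10 µM, raw YFP signal under a set limit, fluorescence ratio 0.5 to 1.5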
Target sequence (Q9P0U3 419-644 limits assumed): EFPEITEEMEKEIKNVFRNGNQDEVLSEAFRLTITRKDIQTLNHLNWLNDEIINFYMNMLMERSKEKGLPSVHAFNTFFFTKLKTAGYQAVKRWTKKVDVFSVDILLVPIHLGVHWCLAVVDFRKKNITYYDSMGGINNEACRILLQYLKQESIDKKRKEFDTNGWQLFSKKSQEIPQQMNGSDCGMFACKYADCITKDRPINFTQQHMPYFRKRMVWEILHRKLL
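Test system: recombinant human SENP1 catalytic domain, His6-tagged / Medium: pH 8 Tris buffer with EDTA, NaCl, BME, BSA, NP40, catalase / Also added: SUMO1 FRET substrate flanked by Cypet and Ypet, 25 nM / Times: 50 min reaction at room temperature / Signal: FRET, CFP and YFP emission / Control set: no-enzyme low control and enzyme-plus-DMSO high control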
A number is an active result; 0 = inactive; - = not tested or not shown.

SMILES | SENP6 inh | SENP8 block-1 | SENP7 inh | SENP8 block-2 | SENP1 FRET inh
O=S1(=O)CC(N2CC=CC2)CN1Cc1cn(Cc2ccccc2)nn1 (centres undefined) | - | 0 | - | - | 0
Cc1cc(C(=O)N/N=C/c2cc(N=Nc3ccccc3)ccc2O)n[nH]1 | - | 41 | - | - | 0
Cc1c(NC(=S)N/N=C/c2ccc([N+](=O)[O-])cc2O)c(=O)n(-c2ccccc2)n1C | 0 | 40 | 0 | 0 | 0
O=C(O)c1ccc(CCCc2ccccc2)cc1 | - | 0 | - | - | 0
O=C1CC(c2ccco2)CC(O)=C1C=Nc1cc(Cl)ccc1O (centres undefined) | 0 | 0 | 0 | 0 | 37
COc1ccc(C2CC(c3ccccc3)=NN2C(=O)CCCC(=O)O)cc1 (centres undefined) | 0 | 0 | 0 | 0 | 0
CC(C)(C)c1cc(NC(=O)c2cccs2)no1 | 89.0 | 0 | 94.8 | 88.1 | 0
O=C(COc1ccc(Cl)cc1Cl)NC(=S)Nc1ccccc1C(=O)O | 64 | - | 0 | 59 | -
COc1cc(OC)cc(C(=O)NN2CCOCC2)c1 | 0 | 0 | 0 | 0 | 0
C=CCN1C(=O)/C(=C2\SC(N3CCOCC3)=NC2=O)c2cc(Br)ccc21 | 0 | 41 | 0 | 0 | 0
COc1cccc(/C=C2\CCc3ccccc3C2=O)c1 | 99 | 0 | 94 | 95 | 0
COc1ccc(C2=NN(C(=O)CCC(=O)O)C(c3ccccc3F)C2)cc1 (centres undefined) | 0 | 0 | 0 | 0 | 0
O=c1c(=NNc2ccccc2Cl)c(=O)c2ccccc12 | - | 40 | - | - | 0
Cc1[nH]n(C(N)=S)c(=O)c1N=Nc1ccc2ccccc2c1 | - | 0 | - | - | 0
NC(=S)N=Nc1c(O)n(CCCl)c2ccc(Br)cc12 | 0 | 50 | 0 | 0 | 0
CC(=O)OC(C)C1C2=C(C(=O)CC1(C)O)C(=O)c1c(ccc(-c3ccc4c(c3O)C(=O)C3=C(C4=O)C(C(C)OC(C)=O)C(C)(O)CC3=O)c1O)C2=O (centres undefined) | - | 49 | - | - | 0
Cc1cccc(NS(=O)(=O)c2ccc(C(=O)N3CCCCCC3)cc2)c1C | 0 | 0 | 0 | 0 | 0
COc1ccc(CSc2nnnn2-c2ccc(C(N)=O)cc2)cc1[N+](=O)[O-] | 0 | 0 | 0 | 0 | 0
O=C(O)/C=C/c1cnc2ccccc2c1 | 0 | 0 | 0 | 0 | 0
Cc1ccc(S(=O)(=O)N2CCC(=O)N([C@H](COC(=O)Nc3ccccc3)Cc3ccccc3)CC2)cc1 | - | 0 | - | - | 0
COc1ccc(C(=O)/C=C/c2ccc(N3CCCCC3)c([N+](=O)[O-])c2)c(OC)c1 | - | 41.0 | - | - | 0
CCOC(=O)C1(C)CCN1C(=O)c1ccc(SC(F)(F)F)cc1 (centres undefined) | - | 0 | - | - | 0
COc1cccc(/C=N/Nc2ccc(S(=O)(=O)O)cc2)c1O | 0 | 0 | 0 | 0 | 0
C=CCN1C(=O)C2(NNc3ccccc3O2)c2ccccc21 (centres undefined) | 0 | 0 | 0 | 0 | 81
CC[C@@]1(O)C(=O)OCc2c1cc1n(c2=O)Cc2cc3c(N)cccc3nc2-1 | 0 | 0 | 0 | 0 | 32
SMILES | SENP6 inh | SENP8 block-1 | SENP7 inh | SENP8 block-2 | SENP1 FRET inh
C[C@@H]1CN([C@H](C)CO)C(=O)CCCn2nncc2CO[C@H]1CN(C)C(=O)c1ccc2ccn(C)c2c1 | - | 0 | - | - | 0
O=C(CCN1CCN(c2ccccc2)CC1)N/N=C/c1ccc(O)c(O)c1O | - | 62.4 | - | - | 0
CC(=O)Nc1ccc(Cl)cc1-c1ccccc1 | - | 0 | - | - | 0
CO/N=C/C(=N\Nc1ccc(OC)cc1)C(=O)c1ccc(OC)cc1 | 0 | 51.2 | 0 | 0 | 0
O=[N+]([O-])c1cccnc1N/N=C/c1ccccc1O | 93 | 0 | 97 | 87 | 0
COc1ccc(OCc2cc(C(=O)O)c(C)o2)cc1 | 92 | - | 92 | 89 | -
COc1cc2c(cc1OC)C(O)=CC(=O)C2=O | - | 0 | - | - | 0
Cc1cc(O)c2c(c1O)C(=O)[C@]13C(=C2O)C(=O)[C@@H]2[C@@H](O)[C@H]1[C@@H]1[C@H](O)[C@H]3C(=O)C3=C(O)c4c(O)cc(C)c(O)c4C(=O)[C@]312 | 0 | 20 | 0 | 0 | 0
O=[N+]([O-])c1cc2c(cc1C=Nc1ccccc1)OCO2 | 57 | 0 | 0 | 0 | 0
CCn1cc(-c2n[nH]c(=S)n2-c2ccc(C)cc2Br)c(=O)c2ccc(C)nc21 | 0 | 0 | 0 | 0 | 0
O=C1CN(C(=O)N[C@@H](Cc2ccccc2)C(=O)N[C@@H](Cc2ccccc2)C(=O)O)c2ccccc2N1 | 0 | 0 | 0 | 0 | 0
Cc1nonc1C(=O)N/N=C/c1ccc(O)c(O)c1 | 97 | 0 | 99 | 96 | 0
COc1ccc(NC(=O)C(c2ccc(C(F)(F)F)cc2)n2c(=O)c(-c3cc4ccccc4[nH]3)nc3ccccc32)cc1 (centres undefined) | - | 0 | - | - | 0
Cc1ccc(N=Nc2c(C)[nH]n(C(N)=S)c2=O)cc1 | 79 | 0 | 63 | 74 | 0
O=C1/C(=C/c2ccc(Br)cc2)Oc2cc(O)ccc21 | 56 | 0 | 0 | 53 | 0
COc1ccc(NC(=O)C2c3ccccc3OCC(=O)N2Cc2cccnc2)cc1 (centres undefined) | - | 0 | - | - | 0
COc1ccc(NC(=O)C2CCN(S(=O)(=O)c3cccc4nonc34)CC2)cc1 | 0 | 0 | 0 | 0 | 0
CCOc1cc(N2CCOCC2)c(OCC)cc1NC(=O)c1cnccn1 | 0 | 32 | 0 | 0 | 0
CCOC(=O)[C@]12CCC=C1N(Cc1ccc(Cl)cc1Cl)C(=O)[C@H](CC(=O)NCCCOC)C2 | - | 0 | - | - | 0
COCCNc1nc(NCCOc2ccccc2)c2sc(-c3ccccc3)cc2n1 | - | 0 | - | - | 0
CC1(c2ccccc2)C(C#N)C(=O)NC(=O)C1C#N (centres undefined) | - | 0 | - | - | 0
CNC1=C(N(C(C)=O)c2ccc(Br)cc2)C(=O)c2ccccc2C1=O | - | 84 | - | - | 0
CC1C(c2ccc3c(c2)OCO3)c2cc3c(cc2OC1N1CCOCC1)OCO3 (centres undefined) | - | 0 | - | - | 0
O=C(c1ccccc1)c1ccc(O)cc1O | 0 | 0 | 0 | 0 | 54
CCN=c1scc(-c2ccc(F)cc2)n1/N=C/c1ccccn1 | 0 | 0 | 0 | 0 | 0
SMILES | SENP6 inh | SENP8 block-1 | SENP7 inh | SENP8 block-2 | SENP1 FRET inh
COc1cc(/C=C2/C(=O)NN(c3cccc(C)c3)C2=O)cc([N+](=O)[O-])c1O | 0 | 48 | 0 | 0 | 0
CC(=O)c1ccc(S(=O)(=O)N2CCN(C(=O)CSC(=S)N3CCCC3)CC2)cc1 | 0 | 0 | 0 | 0 | 0
Cc1ccc(NCC(=O)c2ccccc2)cc1Cl | 0 | 0 | 0 | 0 | 0
O=C1Nc2ccccc2S/C1=C/c1cccs1 | 0 | 0 | 0 | 0 | 0
O=C(NCc1cccs1)C1CCCN1C(=O)Nc1cccc(F)c1 (centres undefined) | 0 | 0 | 0 | 0 | 0
COc1cccc2c1C(=O)c1c(O)c3c(c(O)c1C2=O)C[C@@](O)(C(=O)CO)C[C@@H]3O[C@H]1C[C@H](N)[C@@H](O)[C@H](C)O1 | 0 | 51.9 | 0 | 0 | 0
COc1ccc(-c2ccc(SCC(=O)NC3CCCCC3)nn2)cc1 | 0 | 0 | 0 | 0 | 0
CCOc1cc(N2CCOCC2)c(OCC)cc1NS(=O)(=O)c1ccc2c(c1)CC(=O)N2 | - | 0 | - | - | 0
